According to ChEMBL document CHEMBL3102843, “Synthesis and antifungal activity of substituted 2,4,6-pyrimidinetrione carbaldehyde hydrazones” (Bioorg Med Chem, 2014):
In brackets after ≈: the same amount, converted by molar mass. Activity calls are given as the source filed them. Unless noted, the calls are words filed in the database; no cut-off is given here.

Legend:
HepG2 [1] = test: Cytotoxicity against human HepG2 cells assessed as cell viability at 8 to 800 ug/ml after 24 hrs by MTT assay; assay type: cell-based; conditions: hepg2, 24 h
In short: (§1)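 MTT (tetrazolium) assay in Vero and HepG2 cells. Cells were pre-grown 24 h at 37 °C/5% CO₂ in DMEM with 10% FBS. Compounds diluted in media at the fungal MIC and at 5×, 10× and 100× MIC, then exposed 24 h. Dye was added for 1–4 h, then stop solution for 1 h at RT; A570 read. Viability was taken as % of 1% DMSO no-drug wells, with 0.1% saponin as death control. Triplicate, mean ± SD.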

[2] = Cytotoxicity against african green monkey Vero cells assessed as cell viability at 8 to 800 ug/ml after 24 hrs by MTT assay; assay type: cell-based; conditions: chlorocebus sabaeus, read-out: Activity; in short: as §1
Candida albicans [3] = test: Antifungal activity against Candida albicans ATCC 10231 at 8 ug/ml after 48 to 72 hrs by broth microdilution method; assay type: functional
Nakaseomyces glabratus [4] = test: Antifungal activity against Candida glabrata ATCC 48435 after 48 to 72 hrs by broth microdilution method; assay type: functional
In short: (§2)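 Broth microdilution per NCCLS. Organisms were subcultured on Sabouraud agar. Inoculum was 5–7 colonies from YM agar in sterile water, adjusted to 0.5 McFarland at 530 nm (1–5×10⁶ cells/mL stock), held 30 min at RT, then diluted 1:50 in HEPES-buffered RPMI 1640. DMSO stocks were twofold-diluted, with final DMSO ≤1%. Plates ran 48–72 h at 35 °C, humid. MIC is the lowest concentration giving ≥80% growth reduction vs drug-free wells, scored visually. Fluconazole or amphotericin B ran as drug control.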

Candida albicans [5] = test: Antifungal activity against Candida albicans ATCC 10231 after 48 to 72 hrs by broth microdilution method; assay type: functional; in short: as §2
Nakaseomyces glabratus [6] = test: Antifungal activity against Candida glabrata ATCC 48435 at 31 ug/ml after 48 to 72 hrs by broth microdilution method; assay type: functional
Nakaseomyces glabratus [7] = test: Antifungal activity against Candida glabrata ATCC 48435 at 62 ug/ml after 48 to 72 hrs by broth microdilution method; assay type: functional
HepG2 [8] = test: Cytotoxicity against human HepG2 cells assessed as cell viability at 2 to 200 ug/ml after 24 hrs by MTT assay; assay type: cell-based; conditions: hepg2, 24 h; in short: as §1
[9] = Cytotoxicity against african green monkey Vero cells assessed as cell viability at 2 to 200 ug/ml after 24 hrs by MTT assay; assay type: cell-based; conditions: chlorocebus sabaeus, read-out: Activity; in short: as §1
Nakaseomyces glabratus [10] = test: Antifungal activity against Candida glabrata ATCC 48435 at 16 ug/ml after 48 to 72 hrs by broth microdilution method; assay type: functional
Candida albicans [11] = test: Antifungal activity against Candida albicans ATCC 10231 at 62 ug/ml after 48 to 72 hrs by broth microdilution method; assay type: functional
Nakaseomyces glabratus [12] = test: Antifungal activity against Candida glabrata CS 177.93 at 0.195 to 100 uM after 24 to 48 hrs in presence of 3% ethanol; assay type: functional, organism-based
In short: (§3)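 Cells grown overnight in YPD at 30 °C, washed, then seeded at ~10³ cells/well (10⁴ cells/mL) in YPD (2% glucose), YPG (3% glycerol) or YPE (3% ethanol), pH 6.5. Drug at 0 and 0.195–100, final DMSO 0.5%. Two repeat experiments.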

Nakaseomyces glabratus [13] = test: Antifungal activity against Candida glabrata CS 177.93 at 0.195 to 100 uM after 24 to 48 hrs in presence of 3% glycerol; assay type: functional, organism-based; in short: as §3
Nakaseomyces glabratus [14] = test: Antifungal activity against Candida glabrata CS 177.93 at 0.195 to 100 uM after 24 to 48 hrs in presence of 2% glucose; assay type: functional, organism-based; in short: as §3
Candida albicans [15] = test: Antifungal activity against Candida albicans SC5314 at 0.195 to 100 uM after 24 to 48 hrs in presence of 3% ethanol; assay type: functional, organism-based; in short: as §3
Candida albicans [16] = test: Antifungal activity against Candida albicans SC5314 at 0.195 to 100 uM after 24 to 48 hrs in presence of 3% glycerol; assay type: functional, organism-based; in short: as §3
Candida albicans [17] = test: Antifungal activity against Candida albicans SC5314 at 0.195 to 100 uM after 24 to 48 hrs in presence of 2% glucose; assay type: functional, organism-based; in short: as §3
Candida albicans [18] = test: Antifungal activity against Candida albicans; assay type: functional, organism-based; in short: as §2
[19] = Cytotoxicity against african green monkey Vero cells assessed as cell viability at 10 times MIC80 for fungus after 24 hrs by MTT assay; assay type: cell-based; conditions: chlorocebus sabaeus, read-out: Activity; in short: as §1
Candida albicans [20] = test: Antifungal activity against Candida albicans ATCC 10231 at 16 ug/ml after 48 to 72 hrs by broth microdilution method; assay type: functional

With CN1C(=O)C(/C=N/c2ccccc2O)C(=O)N(C)C1=O the Activity (HepG2 [1]) was “Toxic”, the viability at 24 h [2] was 35% and the inhibition at 8 µg/mL (Candida albicans [3]) was under 50%. For the same molecule, the MIC80 (Nakaseomyces glabratus [4]) was “inactive” and the MIC80 (Candida albicans [5]) was 8 µg/mL (≈ 29.1 µM).
With CN/N=C(\C)C1C(=O)NC(=O)NC1=O the inhibition at 31 µg/mL (Nakaseomyces glabratus [6]) was under 50%, the MIC80 (Nakaseomyces glabratus [4]) was 31 µg/mL (≈ 156 µM) and the MIC80 (Candida albicans [5]) was “inactive”.
For COc1ccc(C(=O)N/N=C/C2C(=O)NC(=O)NC2=O)cc1, the inhibition at 62 µg/mL (Nakaseomyces glabratus [7]) was under 50%, the MIC80 (Nakaseomyces glabratus [4]) was 62 µg/mL (≈ 204 µM) and the MIC80 (Candida albicans [5]) was “inactive”.
In the case of C/C(=N\Nc1ccccc1)C1C(=O)N(C)C(=O)N(C)C1=O, the Activity (HepG2 [8]) is reported as “Toxic”, the viability at 24 h [9] is reported as 35% and the MIC80 (Nakaseomyces glabratus [4]) is reported as 2 µg/mL (≈ 6.94 µM). It also gave an MIC80 (Candida albicans [5]) of 2 µg/mL (≈ 6.94 µM).
With O=C1NC(=O)C(/C=N/c2ccccc2O)C(=O)N1 the inhibition at 8 µg/mL (Candida albicans [3]) was under 50%, the MIC80 (Nakaseomyces glabratus [4]) was “inactive” and the MIC80 (Candida albicans [5]) was 8 µg/mL (≈ 32.4 µM).
O=C1NC(=O)C(/C=N/NC(=O)c2ccc([N+](=O)[O-])cc2)C(=O)N1 showed an inhibition at 16 µg/mL (Nakaseomyces glabratus [10]) of under 50%, an inhibition at 62 µg/mL (Candida albicans [11]) of under 50% and an MIC80 (Nakaseomyces glabratus [4]) of 16 µg/mL (≈ 50.1 µM). The MIC80 (Candida albicans [5]) was 62 µg/mL (≈ 194 µM).
In the case of O=C1NC(=O)C(/C=N/Nc2ccc([N+](=O)[O-])cc2)C(=O)N1, the Activity (Nakaseomyces glabratus [12]) is reported as “Active”, the Activity (Nakaseomyces glabratus [13]) is reported as “Active” and the Activity (Nakaseomyces glabratus [14]) is reported as “Active”. The Activity (Candida albicans [15]) was “Active”, the Activity (Candida albicans [16]) was “Active” and the Activity (Candida albicans [17]) was “Active”. For the same molecule, the Activity (Candida albicans [18]) was “Dose-dependent effect”, the Activity (HepG2 [8]) was “Toxic” and the viability at 24 h [19] was 80%. For the same molecule, the MIC80 (Nakaseomyces glabratus [4]) was 1 µg/mL (≈ 3.43 µM) and the MIC80 (Candida albicans [5]) was 2 µg/mL (≈ 6.87 µM).
With Cc1ccc(S(=O)(=O)N/N=C/C2C(=O)NC(=O)NC2=O)cc1 the inhibition at 16 µg/mL (Candida albicans [20]) was under 50%, the MIC80 (Nakaseomyces glabratus [4]) was “inactive” and the MIC80 (Candida albicans [5]) was 16 µg/mL (≈ 49.3 µM).
